The values that follow come from ChEMBL document CHEMBL4765448, “Multiple biological active 4-aminopyrazoles containing trifluoromethyl and their 4-nitroso-precursors: Synthesis and evaluation” (Eur J Med Chem, 2020).

≈ marks a conversion by molar mass, not a printed value. Calls of active or inactive are those of the source. The calls are words filed in the database; no cut-off is given here.

One experiment concerns Neisseria gonorrhoeae. In words: Antibacterial activity against Neisseria gonorrhoeae. It counts as functional.
The next experiment deals with Streptococcus pyogenes. In words: Antibacterial activity against Streptococcus pyogenes. It counts as functional.
For experiment [1], the system named is Trichophyton interdigitale. Description: Antifungal activity against Trichophyton mentagrophytes var. interdigitale. It counts as functional.
The next experiment relates to Serratia marcescens. Description: Antibacterial activity against Serratia marcescens. The class given is functional.
Another experiment deals with Trichophyton rubrum. Description: Antifungal activity against Trichophyton rubrum. The class given is functional.
The next experiment concerns Trichophyton violaceum. In words: Antifungal activity against Trichophyton violaceum. It counts as functional.
For the next experiment, the system named is Escherichia coli. Description: Antibacterial activity against Escherichia coli. The class given is functional.
The next experiment has as its system Trichophyton tonsurans. Description: Antifungal activity against Trichophyton tonsurans. It counts as functional.
The subject of the next experiment is Klebsiella pneumoniae. Description: Antibacterial activity against Klebsiella pneumoniae. The class given is functional.
Another experiment deals with Pseudomonas aeruginosa. In words: Antibacterial activity against Pseudomonas aeruginosa. The class given is functional.
In a further experiment the test system is Epidermophyton floccosum. Description: Antifungal activity against Epidermophyton floccosum. It counts as functional.
The test system of the next experiment is Candida albicans. Description: Antifungal activity against Candida albicans. The class given is functional.
The test system of the next experiment is Citrobacter braakii. In words: Antibacterial activity against Citrobacter braakii. It counts as functional.
Experiment [2] relates to Rattus norvegicus. In words: Antiinflammatory activity in rat model of carrageenan-induced paw edema assessed as inhibition of hind paw swelling at 15 mg/kg, ip measured after 5 hrs. The class given is functional, organism-based. On the technique in general: The carrageenan paw model is a standard test of acute inflammation.
The test system of the next experiment is Proteus vulgaris. Description: Antibacterial activity against Proteus vulgaris. The class given is functional.
The next experiment relates to Microsporum canis. In words: Antifungal activity against Microsporum canis. The class given is functional.
The subject of a further experiment is Shigella flexneri. Description: Antibacterial activity against Shigella flexneri. The class given is functional.
For experiment [3], the system named is Staphylococcus aureus. Description: Antibacterial activity against methicillin resistant Staphylococcus aureus. The class given is functional.
The subject of experiment [4] is Staphylococcus aureus. In words: Antibacterial activity against Staphylococcus aureus. The class given is functional.
The test system of a further experiment is Nannizzia gypsea. Description: Antifungal activity against Trichophyton gypseum. The class given is functional.
For experiment [5], the system named is Mycobacterium tuberculosis. Description: Antitubercular activity against Mycobacterium tuberculosis H37Rv. The class given is functional. In outline: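 Mycobacterium tuberculosis strain H37Rv; minimum inhibitory concentration (MIC) taken as the lowest level needed to inhibit bacterial growth; isoniazid and pyrazinamide served as reference drugs.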
For experiment [6], the system named is Rattus norvegicus. In words: Analgesic activity in rat assessed as prolongation of latency period at 15 mg/kg, ip measured after 1 hr by hot-plate test relative to control. The class given is functional. The method, boiled down: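 Hot-plate test in rats. Compounds were given by intraperitoneal injection. Latency was read at 1 h and, for some compounds, also at 2 h after dosing. Results are expressed as % prolongation of the latent period versus vehicle-treated control. Significance was given as p-values.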
(Thermal pain tests record how soon the animal reacts.)

A short description of experiment [7]: Antioxidant activity assessed as trolox equivalent of ABTS radical scavenging activity measured after 1 hr by UV-vis spectrophotometric method. It counts as functional. The method, boiled down:
(§1)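 ABTS cation-radical decolorization was read spectrophotometrically as the fall in absorbance after 1 h. Trolox was the reference. TEAC was taken as the ratio of concentration-response slopes, test/Trolox, and IC50 was also derived. Data are mean ± SEM, n = 3.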

The nature of experiment [8]: Antioxidant activity assessed as ABTS radical scavenging activity measured after 1 hr by UV-vis spectrophotometric method. It counts as functional. The method, boiled down:
as §1

On to `CS(=O)(=O)c1ccc(-n2nc(C(F)(F)F)c(N=O)c2-c2ccccc2)cc1`, for which the MIC against Neisseria gonorrhoeae is 62.5 µg/mL (≈ 158 µM); in the experiment on Streptococcus pyogenes it was above 250 µg/mL; in experiment [1], 200 µg/mL (≈ 506 µM); against Serratia marcescens it was above 250 µg/mL; against Trichophyton rubrum, 200 µg/mL (≈ 506 µM); against Trichophyton violaceum, above 200 µg/mL. The MIC with Escherichia coli is above 250 µg/mL; in the experiment on Trichophyton tonsurans, above 200 µg/mL; against Klebsiella pneumoniae, above 250 µg/mL; with Pseudomonas aeruginosa, above 250 µg/mL; in the experiment with Epidermophyton floccosum, 200 µg/mL (≈ 506 µM); against Candida albicans, above 200 µg/mL. Further, the MIC against Citrobacter braakii is above 250 µg/mL; in the experiment with Proteus vulgaris it was above 250 µg/mL; against Microsporum canis, 200 µg/mL (≈ 506 µM); against Shigella flexneri it was above 250 µg/mL; against Staphylococcus aureus [3], 31.2 µg/mL (≈ 78.9 µM); against Staphylococcus aureus [4] it was above 250 µg/mL. The molecule further showed an MIC against Nannizzia gypsea of 200 µg/mL (≈ 506 µM). The outcome in the experiment on Rattus norvegicus [2] was Active.

With `Cn1nc(C(F)(F)F)c(N=O)c1-c1ccco1`, the MIC was 125 µg/mL (≈ 510 µM) with Neisseria gonorrhoeae; 25 µg/mL (≈ 102 µM) in experiment [1]; above 500 µg/mL in the experiment on Serratia marcescens; 12.5 µg/mL (≈ 51 µM) against Trichophyton rubrum; 6.25 µg/mL (≈ 25.5 µM) in the experiment on Trichophyton violaceum; above 500 µg/mL with Escherichia coli. Further, the MIC is 12.5 µg/mL (≈ 51 µM) against Trichophyton tonsurans; above 500 µg/mL against Klebsiella pneumoniae; 12.5 µg/mL (≈ 51 µM) in experiment [5]; above 500 µg/mL against Pseudomonas aeruginosa; 12.5 µg/mL (≈ 51 µM) against Epidermophyton floccosum; above 500 µg/mL against Citrobacter braakii. The MIC in the experiment on Proteus vulgaris is above 500 µg/mL; against Microsporum canis it was 12.5 µg/mL (≈ 51 µM); in the experiment on Shigella flexneri, above 500 µg/mL; in the experiment on Staphylococcus aureus [3], 31.2 µg/mL (≈ 127 µM); with Staphylococcus aureus [4], 15.6 µg/mL (≈ 63.6 µM); in the experiment on Nannizzia gypsea it was 50 µg/mL (≈ 204 µM). Moreover, the outcome in the experiment on Rattus norvegicus [6] was inactive. Further, the Activity in experiment [7] is 0.02 equiv. Also, in the experiment on Candida albicans, the MIC entry was “inactive”. For the same molecule, the outcome in the experiment with Rattus norvegicus [2] was Active.

Turning to `O/N=C1\C(c2ccccc2)=NN(c2ccccc2)C1(O)C(F)(F)F` (centres undefined), the MIC with Neisseria gonorrhoeae was 31.2 µg/mL (≈ 93.1 µM); in the experiment on Streptococcus pyogenes it was above 250 µg/mL; in [1] it was 100 µg/mL (≈ 298 µM); against Serratia marcescens it was above 250 µg/mL; against Trichophyton rubrum, 25 µg/mL (≈ 74.6 µM); in the experiment with Trichophyton violaceum it was 100 µg/mL (≈ 298 µM). In addition, the minimal inhibitory concentration (MIC) in the experiment on Escherichia coli is above 250 µg/mL; against Trichophyton tonsurans, 50 µg/mL (≈ 149 µM); in the experiment on Klebsiella pneumoniae, above 250 µg/mL; in the experiment with Pseudomonas aeruginosa, above 250 µg/mL; in the experiment with Epidermophyton floccosum, 100 µg/mL (≈ 298 µM); in the experiment on Candida albicans, 50 µg/mL (≈ 149 µM). The MIC in the experiment on Citrobacter braakii was above 250 µg/mL; against Proteus vulgaris, above 250 µg/mL; against Microsporum canis it was 100 µg/mL (≈ 298 µM); against Shigella flexneri it was above 250 µg/mL; against Staphylococcus aureus [3] it was 31.2 µg/mL (≈ 93.1 µM); against Staphylococcus aureus [4] it was 31.2 µg/mL (≈ 93.1 µM). Inhibition of growth against Nannizzia gypsea (MIC) required 100 µg/mL (≈ 298 µM). The IC50 in experiment [8] worked out at 48.6 µM. Also, the Activity in experiment [7] is 0.44 equiv. The outcome with Rattus norvegicus [2] was Active.

The term MIC denotes the lowest concentration that inhibits growth of the organism. A word on the IC50: it is the point on the concentration scale where inhibition reaches its midpoint.
